Only some compounds are listed: those with a hit (about 9.6% of all), similar ones and a draw of the others.
bCat nuc transl: alters nuclear translocation of beta-catenin in HeLa cells; immunofluorescence imaging; 0.3% of 190,000 active; nuclear translocation activity, % at 5 µM;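 active = nuclear translocation activity above 50% at 5 µM, with a well cell count of 50 or more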;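 also: per-cell ratio of nuclear to cytoplasmic median beta-catenin stain intensity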
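Technique: fluorescence imaging of beta-catenin antibody stain plus DAPI / Material: human HeLa cell line / Incubation: compound treatment 24 h, 37°C, 5% CO2 / Read-out basis: % activation of per-cell nuclear versus cytoplasmic median beta-catenin signal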
APP transl inh: APP translation inhibition; SH-SY5Y APP 5'UTR-luciferase reporter, luminescence; inhibition, % at 2 µM; 0.82% of 190,000 active; AID 1285;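 active = inhibition above a set limit, derived from the sample mean plus 3 SD, cut at about 45% in these data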
MT stabilizer: microtubule stabilizers in HeLa cells | HeLa tubulin immunostaining HCS, 24 h; share of cells brighter than vehicle mean+2SD | % tubulin-high responders, % at 10 µM | 0.83% of 200,000 active;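 active = plate Z-score above 3 for both tubulin-high and condensed-nucleus cell shares, with cell loss under 80%, at 10 µM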;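 also: anti alpha tubulin signal scored within the nucleus-defined area of each cell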
Lmaj promast: reduces viability of Leishmania major promastigotes. resazurin fluorescence viability. inhibition, % at 10 µM. 9% of 200,000 active. AID 1063; in the data active = inhibition above about 50%;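 also: promastigotes grown with compound for 44 hours at 28 °C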
BaF3 parental: counter-screen for JAK2V617F inhibitors: parental Ba/F3 viability inhibitors. AID 1486. inhibition, % at 5.6 µM. 1.1% of 220,000 active. CellTiter-Glo ATP luminescence;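 active = inhibition above a per-campaign cutoff, the mean inhibition of all tested compounds plus 3 SD, cut at about 27% in these data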
Ba/F3 V617F tox: loss of viability in JAK2V617F-driven Ba/F3 cells. inhibition, % at 5.6 µM. 1.1% of 220,000 active. Ba/F3 EpoR-JAK2V617F viability, ATP luminescence;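 active = inhibition above the campaign mean plus 3 SD over all tested compounds, cut at about 24% in these data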;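 also: cytokine-independent growth of Ba/F3 cells driven by EpoR plus mutant JAK2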
Numbers stand for hits; . = inactive; / = no result shown.

SMILES	bCat nuc transl	APP transl inh	MT stabilizer	Lmaj promast	BaF3 parental	Ba/F3 V617F tox
O=C(CCS(=O)(=O)c1ccc(Br)cc1)Nc1ccccn1	.	.	.	.	.	.
CCOc1ccc(N(CC(=O)NC(C)CC)S(=O)(=O)c2c(C)noc2C)cc1 (centres undefined)	/	/	.	.	.	.
Cc1nc2c(C#N)c[nH]n2c(=O)c1CCO	.	/	/	/	.	.
COc1ccc(-c2c(C#N)c(SCC(=O)Nc3ccccc3)nc3c2CCCC3)cc1	/	.	.	92.0	.	.
N#Cc1cccnc1N1CCC(C(N)=O)CC1	.	/	/	/	.	.
CC(=O)N(c1ccc2oc(=O)sc2c1)S(=O)(=O)c1ccccc1	.	.	.	.	.	.
CCOC(=O)c1c(-c2ccccc2)oc2ccc(O)c(CN3CCCC3)c12	.	.	.	99	.	.
Cc1ccccc1NC(=O)Cn1nnc(-c2ccc(CN3CCC(C)CC3)cc2)n1	.	/	/	/	.	.
O=C(OCCNc1nc(-c2ccccc2)nc2ccccc12)c1cccnc1	.	.	.	57	.	.
COc1cccc(CN2CCN(C3CSCCSC3)CC2CCO)c1 (centres undefined)	.	.	.	.	.	.
COc1cc(/C=N/Nc2nc(N3CCCCC3)nc(N3CCCCC3)n2)ccc1OC(=O)c1ccco1	.	.	.	60	.	.
CN(C)CCNC(=O)COc1ccc(C23CC4CC(CC(C4)C2)C3)cc1	.	.	.	101	.	.
CCC/C=N/NC(=O)c1cc(-c2ccccc2)nc2ccccc12	.	.	.	.	.	.
CC(=O)c1cccc(CN2CCC(CO)(CCCc3ccccc3)CC2)c1	.	.	.	79	.	.
CC(=O)NCCOc1nc(N2CCCCC2)nc(N2CCCCC2)n1	.	.	.	96	.	.
Cc1cccc2cc(C(c3nnnn3Cc3ccccc3)N3CCN(c4ccccc4)CC3)c(=O)[nH]c12 (centres undefined)	.	.	.	51	.	.
O=C(COC(=O)C1CCN(S(=O)(=O)c2cccs2)CC1)Nc1ccc(F)cc1F	.	/	/	/	.	.
CC/C(C)=N/Nc1cccc([N+](=O)[O-])c1	.	.	.	96	.	.
O=C(NC1CCN(C(=O)c2cccs2)CC1)c1ccccc1	.	/	/	/	.	.
Cc1ccccc1Nc1c(-c2ccccn2)nc2ccccn12	.	.	.	100	.	.
Cn1c(/C=N/Nc2nc3ccccc3[nH]2)nc2ccccc21	.	.	.	101	.	.
Cc1cc(NC(=O)CN2C(=O)c3ccccc3C2=O)no1	.	/	/	/	.	.
Cc1ccc2nc(NC(=O)C3CCN(S(=O)(=O)c4cc([N+](=O)[O-])ccc4Cl)CC3)sc2c1	/	.	.	99	38	37
O=C(Nc1ccc(N2CCN(C(=O)c3ccc(Cl)cc3)CC2)cc1)c1ccc([N+](=O)[O-])o1	.	96.1	.	100.0	.	.
COc1ccc(-c2nnc(SCc3nc4ccccc4c(=O)[nH]3)o2)cc1	.	/	/	/	53	.
SMILES	bCat nuc transl	APP transl inh	MT stabilizer	Lmaj promast	BaF3 parental	Ba/F3 V617F tox
Cc1ccc(NC(=O)NC2CCCN2S(=O)(=O)c2ccc(Cl)cc2)cc1 (centres undefined)	.	.	.	62	.	.
Cc1cc(C)c2nc(NCCCNC(=S)NCCCN(C)C)c(C#N)cc2c1	.	.	.	101	.	.
COc1ccc(/C=N/Nc2nc(Nc3ccccc3)nc(N3CCCCC3)n2)cc1OC	/	.	.	98	.	.
Fc1ccc(/C=N/Nc2ncnc3nc[nH]c23)cc1F	.	.	.	50.1	.	.
O=C(c1cccc(Br)c1)N1CCN(C(=O)N2CCOCC2)CC1	.	63.2	.	.	.	.
Cc1ccc(C(=O)N2CCN(c3ccccc3)CC2)cc1S(=O)(=O)N1CCCC1	.	.	.	.	.	.
CC(=NCc1ccco1)c1c(C)[nH]n(-c2nc3ccccc3s2)c1=O	.	.	.	.	.	.
COc1ccc(NS(=O)(=O)c2cc(NC(=O)c3ccc(C)o3)ccc2N2CCCCC2)cc1	.	.	.	99	.	.
